Activity calls are given as the source filed them. The calls are words filed in the database; no cut-off is given here.
Experiments:
Mus musculus [1] = assay: Anti-Hyperglycemic activity in high fat diet-fed/streptozotocin-induced type 2 diabetic mellitus C57BL/6 mouse model assessed as reduction in AUC(0 to 120 mins) of blood glucose level at 10 mg/kg, ip administered 30 mins prior to glucose challenge and measured after 120 mins by IGTT; type: functional; details: C57BL/6, ip, 2.5 h, time 150 min
Procedure, shortened: (§1)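 Glucose tolerance tests (intraperitoneal or oral) in HFD/STZ type 2 diabetic male C57BL/6 mice. Glucose AUC was calculated over 0–120 min. Percent reduction came from AUC normalised to saline-challenged controls. Mean ± SD, n = 4. Statistics: one-way ANOVA with LSD post-test.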

Mus musculus [2] = assay: Anti-Hyperglycemic activity in high fat diet-fed/streptozotocin-induced type 2 diabetic mellitus C57BL/6 mouse model assessed as reduction in blood glucose level at 10 mg/kg/day for 14 days and measured on day 14; type: functional; details: C57BL/6, 336 h, time 14 day
Procedure, shortened: (§2)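 HFD/STZ-induced type 2 diabetic male C57BL/6 mice were dosed at 10 mg/kg/day for 14 days. Plasma glucose was tracked over the treatment period and compared with diabetic controls. Mean ± SD of 4 mice. Statistics: one-way ANOVA with LSD post-test.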

Mus musculus [3] = assay: Anti-Hyperglycemic activity in high fat diet-fed/streptozotocin-induced type 2 diabetic mellitus C57BL/6 mouse model assessed as blood glucose level at 10 mg/kg, ip administered 30 mins prior to glucose challenge and measured after 1.5 hrs by IPGTT (reference value: 12.3 to 15.3 mM); type: functional; details: time 120 min, 2 h
Procedure, shortened: (§3)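 Male C57BL/6 mice made type 2 diabetic by high-fat diet plus streptozotocin. Each received a single intraperitoneal dose (1, 5 or 10 mg/kg) 30 min before an intraperitoneal glucose challenge. Blood glucose was read at 0, 0.5, 1, 1.5 and 2 h. Results are mean ± SD, n = 4.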

Mus musculus [4] = assay: Anti-Hyperglycemic activity in high fat diet-fed/streptozotocin-induced type 2 diabetic mellitus C57BL/6 mouse model assessed as blood glucose level at 10 mg/kg, ip administered 30 mins prior to glucose challenge and measured after 0.5 hrs by IPGTT (reference value: 12.3 to 15.3 mM); type: functional; details: time 60 min, 1 h; procedure, shortened: as §3
Mus musculus [5] = assay: Anti-Hyperglycemic activity in high fat diet-fed/streptozotocin-induced type 2 diabetic mellitus C57BL/6 mouse model assessed as blood glucose level at 10 mg/kg, ip administered 30 mins prior to glucose challenge and measured after 1 hrs by IPGTT (reference value: 12.3 to 15.3 mM); type: functional; details: time 90 min, 1.5 h; procedure, shortened: as §3
Mus musculus [6] = assay: Anti-Hyperglycemic activity in high fat diet-fed/streptozotocin-induced type 2 diabetic mellitus C57BL/6 mouse model assessed as reduction in blood glucose level at 10 mg/kg/day for 14 days and measured on day 5; type: functional, organism-based; details: time 5.0 day; procedure, shortened: as §2
Mus musculus [7] = assay: Anti-Hyperglycemic activity in high fat diet-fed/streptozotocin-induced type 2 diabetic mellitus C57BL/6 mouse model assessed as blood glucose level at 10 mg/kg, ip administered 30 mins prior to glucose challenge and measured after 2 hrs by IPGTT (reference value: 12.3 to 15.3 mM); type: functional; details: time 150 min, 2.5 h; procedure, shortened: as §3
Dipeptidyl peptidase 9 = Dipeptidyl peptidase 9 (Homo sapiens, UniProt Q86TI2); assay: Inhibition of DPP9 (unknown origin)
Dipeptidyl peptidase 9, sequence (Q86TI2 whole entry): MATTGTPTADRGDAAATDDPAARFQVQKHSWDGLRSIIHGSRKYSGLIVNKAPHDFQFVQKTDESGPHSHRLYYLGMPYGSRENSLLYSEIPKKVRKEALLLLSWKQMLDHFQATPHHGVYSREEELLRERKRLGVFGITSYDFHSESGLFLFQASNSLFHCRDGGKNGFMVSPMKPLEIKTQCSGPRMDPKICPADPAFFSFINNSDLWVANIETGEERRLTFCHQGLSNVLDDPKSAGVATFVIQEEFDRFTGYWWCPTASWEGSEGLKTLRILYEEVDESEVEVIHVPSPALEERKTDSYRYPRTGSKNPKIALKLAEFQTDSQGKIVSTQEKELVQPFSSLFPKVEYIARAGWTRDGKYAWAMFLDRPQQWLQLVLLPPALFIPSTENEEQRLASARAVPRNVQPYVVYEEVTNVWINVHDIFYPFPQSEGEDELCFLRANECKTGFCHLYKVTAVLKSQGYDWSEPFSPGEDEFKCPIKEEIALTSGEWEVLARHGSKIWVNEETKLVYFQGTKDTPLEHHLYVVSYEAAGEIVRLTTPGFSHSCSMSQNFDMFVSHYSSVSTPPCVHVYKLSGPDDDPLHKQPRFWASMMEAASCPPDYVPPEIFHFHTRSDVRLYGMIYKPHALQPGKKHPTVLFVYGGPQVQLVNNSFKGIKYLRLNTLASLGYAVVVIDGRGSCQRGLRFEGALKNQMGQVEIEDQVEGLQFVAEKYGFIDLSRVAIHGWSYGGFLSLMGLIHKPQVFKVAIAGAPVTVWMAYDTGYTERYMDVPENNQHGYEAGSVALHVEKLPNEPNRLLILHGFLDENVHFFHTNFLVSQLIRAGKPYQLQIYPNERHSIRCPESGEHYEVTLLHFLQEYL

HepG2 = assay: Cytotoxicity against human HepG2 cells assessed as reduction in cell viability at 1 to 100 uM measured after 48 hrs by MTT assay; type: cell-based; details: hepg2, 48 h, dose 1-100 µM
Procedure, shortened: (§4)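 HepG2 cells were exposed to compound at a range of concentrations for 48 h. Viability was measured by MTT assay. Mean ± SD, n = 3.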

Dipeptidyl peptidase 8 = Dipeptidyl peptidase 8 (Homo sapiens, UniProt Q6V1X1); assay: Inhibition of DPP8 (unknown origin)
Dipeptidyl peptidase 8, sequence (Q6V1X1 whole entry): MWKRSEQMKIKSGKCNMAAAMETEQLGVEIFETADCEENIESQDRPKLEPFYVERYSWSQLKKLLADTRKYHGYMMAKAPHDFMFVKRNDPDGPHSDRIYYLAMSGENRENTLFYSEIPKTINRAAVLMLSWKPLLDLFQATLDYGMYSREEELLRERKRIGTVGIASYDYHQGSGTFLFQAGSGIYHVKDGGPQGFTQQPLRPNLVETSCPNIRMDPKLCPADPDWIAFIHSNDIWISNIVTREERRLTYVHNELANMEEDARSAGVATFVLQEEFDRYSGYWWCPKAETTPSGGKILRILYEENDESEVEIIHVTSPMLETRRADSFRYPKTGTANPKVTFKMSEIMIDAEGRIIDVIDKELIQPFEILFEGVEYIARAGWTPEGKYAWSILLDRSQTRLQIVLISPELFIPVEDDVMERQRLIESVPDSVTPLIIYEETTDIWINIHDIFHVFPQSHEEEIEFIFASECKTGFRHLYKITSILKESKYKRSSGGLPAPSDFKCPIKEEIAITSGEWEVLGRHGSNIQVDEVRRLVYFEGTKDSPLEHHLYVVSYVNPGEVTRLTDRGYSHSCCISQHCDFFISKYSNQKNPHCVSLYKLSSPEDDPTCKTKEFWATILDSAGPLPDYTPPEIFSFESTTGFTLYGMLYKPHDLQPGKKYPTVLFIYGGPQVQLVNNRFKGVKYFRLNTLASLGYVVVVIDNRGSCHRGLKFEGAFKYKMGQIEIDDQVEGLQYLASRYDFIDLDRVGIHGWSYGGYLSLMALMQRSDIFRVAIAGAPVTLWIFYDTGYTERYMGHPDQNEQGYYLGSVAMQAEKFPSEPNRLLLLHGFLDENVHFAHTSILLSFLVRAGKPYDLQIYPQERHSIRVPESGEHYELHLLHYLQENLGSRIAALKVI

Mus musculus [8] = assay: Anti-Hyperglycemic activity in high fat diet-fed/streptozotocin-induced type 2 diabetic mellitus C57BL/6 mouse model assessed as blood glucose level at 1 mg/kg, ip administered 30 mins prior to glucose challenge and measured after 2 hrs by IPGTT (reference value: 12.7 +/- 0.7 mM); type: functional; details: time 150 min, 2.5 h; procedure, shortened: as §3
Mus musculus [9] = assay: Anti-Hyperglycemic activity in high fat diet-fed/streptozotocin-induced type 2 diabetic mellitus C57BL/6 mouse model assessed as blood glucose level at 5 mg/kg, ip administered 30 mins prior to glucose challenge and measured after 0.5 hrs by IPGTT (reference value: 13.4 +/- 1.1 mM); type: functional; details: time 60 min, 1 h; procedure, shortened: as §3
Mus musculus [10] = assay: Anti-Hyperglycemic activity in high fat diet-fed/streptozotocin-induced type 2 diabetic mellitus C57BL/6 mouse model assessed as blood glucose level at 10 mg/kg, po administered 30 mins prior to glucose challenge and measured after 60 mins by OGTT (reference value: 15.8 +/-4.5 mM); type: functional; details: time 90 min, 1.5 h
Mus musculus [11] = assay: Anti-Hyperglycemic activity in high fat diet-fed/streptozotocin-induced type 2 diabetic mellitus C57BL/6 mouse model assessed as blood glucose level at 1 mg/kg, ip administered 30 mins prior to glucose challenge and measured after 0.5 hrs by IPGTT (reference value: 12.7 +/- 0.7 mM); type: functional; details: time 60 min; procedure, shortened: as §3
Mus musculus [12] = assay: Anti-Hyperglycemic activity in high fat diet-fed/streptozotocin-induced type 2 diabetic mellitus C57BL/6 mouse model assessed as blood glucose level at 10 mg/kg, po administered 30 mins prior to glucose challenge and measured after 120 mins by OGTT (reference value: 15.8 +/-4.5 mM); type: functional; details: time 150 min, 2.5 h
Mus musculus [13] = assay: Anti-Hyperglycemic activity in high fat diet-fed/streptozotocin-induced type 2 diabetic mellitus C57BL/6 mouse model assessed as blood glucose level at 10 mg/kg, po administered 30 mins prior to glucose challenge and measured after 90 mins by OGTT (reference value: 15.8 +/-4.5 mM); type: functional; details: time 120 min, 2 h
[14] = Cytotoxicity against human HepG2 cells assessed as cell viability at 100 uM measured after 48 hrs by MTT assay; type: cell-based; details: read-out: Activity; procedure, shortened: as §4
Mus musculus [15] = assay: Anti-Hyperglycemic activity in high fat diet-fed/streptozotocin-induced type 2 diabetic mellitus C57BL/6 mouse model assessed as reduction in AUC(0 to 120 mins) of blood glucose level at 1 mg/kg, ip administered 30 mins prior to glucose challenge and measured after 120 mins by IGTT; type: functional; details: C57BL/6, ip, 2.5 h, time 150 min; procedure, shortened: as §1
Mus musculus [16] = assay: Anti-Hyperglycemic activity in high fat diet-fed/streptozotocin-induced type 2 diabetic mellitus C57BL/6 mouse model assessed as reduction in AUC(0 to 120 mins) of blood glucose level at 5 mg/kg, ip administered 30 mins prior to glucose challenge and measured after 120 mins by IGTT; type: functional; details: C57BL/6, ip, 2.5 h, time 150 min; procedure, shortened: as §1
Mus musculus [17] = assay: Anti-Hyperglycemic activity in high fat diet-fed/streptozotocin-induced type 2 diabetic mellitus C57BL/6 mouse model assessed as blood glucose level at 5 mg/kg, ip administered 30 mins prior to glucose challenge and measured after 1 hr by IPGTT (reference value: 13.4 +/- 1.1 mM); type: functional; details: time 90 min, 1.5 h; procedure, shortened: as §3
Mus musculus [18] = assay: Anti-Hyperglycemic activity in high fat diet-fed/streptozotocin-induced type 2 diabetic mellitus C57BL/6 mouse model assessed as blood glucose level at 1 mg/kg, ip administered 30 mins prior to glucose challenge and measured after 1 hr by IPGTT (reference value: 12.7 +/- 0.7 mM); type: functional; details: time 90 min, 1.5 h; procedure, shortened: as §3
Mus musculus [19] = assay: Anti-Hyperglycemic activity in high fat diet-fed/streptozotocin-induced type 2 diabetic mellitus C57BL/6 mouse model assessed as blood glucose level at 5 mg/kg, ip administered 30 mins prior to glucose challenge and measured after 1.5 hrs by IPGTT (reference value: 13.4 +/- 1.1 mM); type: functional; details: time 120 min, 2 h; procedure, shortened: as §3
Mus musculus [20] = assay: Anti-Hyperglycemic activity in high fat diet-fed/streptozotocin-induced type 2 diabetic mellitus C57BL/6 mouse model assessed as reduction in AUC(0 to 120 mins) of blood glucose level at 10 mg/kg, po administered 30 mins prior to glucose challenge and measured after 120 mins by OGTT; type: functional; details: C57BL/6, po, 2.5 h, time 150 min; procedure, shortened: as §1
Mus musculus [21] = assay: Anti-Hyperglycemic activity in high fat diet-fed/streptozotocin-induced type 2 diabetic mellitus C57BL/6 mouse model assessed as blood glucose level at 10 mg/kg, po administered 30 mins prior to glucose challenge and measured after 30 mins by OGTT (reference value: 15.8 +/-4.5 mM); type: functional; details: time 60 min, 1 h
Mus musculus [22] = assay: Anti-Hyperglycemic activity in high fat diet-fed/streptozotocin-induced type 2 diabetic mellitus C57BL/6 mouse model assessed as blood glucose level at 5 mg/kg, ip administered 30 mins prior to glucose challenge and measured after 2 hrs by IPGTT (reference value: 13.4 +/- 1.1 mM); type: functional; details: time 150 min, 2.5 h; procedure, shortened: as §3
Mus musculus [23] = assay: Anti-Hyperglycemic activity in high fat diet-fed/streptozotocin-induced type 2 diabetic mellitus C57BL/6 mouse model assessed as blood glucose level at 1 mg/kg, ip administered 30 mins prior to glucose challenge and measured after 1.5 hrs by IPGTT (reference value: 12.7 +/- 0.7 mM); type: functional; details: time 120 min, 2 h; procedure, shortened: as §3

`Cn1c(=O)cc(N2CCC[C@@H](N)C2)n(Cc2ccccc2C#N)c1=O` [ALOGLIPTIN] gave an inhibition in vivo at 10 mg/kg (Mus musculus [1]) of 30%, an inhibition in vivo at 10 mg/kg/day (Mus musculus [2]) of 57% and an Activity (Mus musculus [3]) of 16.3 mM. For the same compound, the Activity (Mus musculus [4]) was 22.9 mM, the Activity (Mus musculus [5]) was 17.4 mM and the Activity (Mus musculus [6]) was “inactive”. For the same compound, the Activity (Mus musculus [7]) was 15 mM.
With `Clc1ccc(Nc2cc(N3CCNCC3)nc3ccnn23)c(Cl)c1` the IC50 (Dipeptidyl peptidase 9) was > 100 µM, the Activity (HepG2) was “Toxic” and the IC50 (Dipeptidyl peptidase 8) was > 100 µM.
In the case of `Clc1ccc(CCNc2cc(N3CCNCC3)nc3ccnn23)c(Cl)c1`, the IC50 (Dipeptidyl peptidase 9) is reported as > 100 µM, the Activity (HepG2) is reported as “Toxic” and the IC50 (Dipeptidyl peptidase 8) is reported as > 100 µM.
For `Fc1ccc(CNc2cc(N3CCNCC3)nc3ccnn23)c(F)c1`, the inhibition in vivo at 10 mg/kg (Mus musculus [1]) was 47%, the inhibition in vivo at 10 mg/kg/day (Mus musculus [2]) was 46% and the IC50 (Dipeptidyl peptidase 9) was > 50 µM. For the same compound, the Activity (Mus musculus [3]) was 13 mM, the Activity (HepG2) was “Non-Toxic” and the Activity (Mus musculus [8]) was 14.8 mM. The Activity (Mus musculus [9]) was 23.4 mM, the Activity (Mus musculus [4]) was 16.2 mM and the Activity (Mus musculus [5]) was 14.4 mM. The Activity (Mus musculus [10]) was 19.1 mM, the Activity (Mus musculus [11]) was 25.7 mM and the Activity (Mus musculus [12]) was 15.6 mM. The Activity (Mus musculus [13]) was 18.5 mM, the viability at 48 h, 100 µM [14] was 90% and the Activity (Mus musculus [6]) was “inactive”. For the same compound, the inhibition in vivo at 1 mg/kg (Mus musculus [15]) was 26%, the inhibition in vivo at 5 mg/kg (Mus musculus [16]) was 28% and the Activity (Mus musculus [17]) was 18.5 mM. It also gave an Activity (Mus musculus [18]) of 18.6 mM, an Activity (Mus musculus [7]) of 10.9 mM and an Activity (Mus musculus [19]) of 17.4 mM. It also gave an inhibition in vivo at 10 mg/kg (Mus musculus [20]) of 22%, an Activity (Mus musculus [21]) of 26.7 mM and an Activity (Mus musculus [22]) of 15.1 mM. For the same compound, the Activity (Mus musculus [23]) was 17.9 mM and the IC50 (Dipeptidyl peptidase 8) was > 50 µM.
In the case of `Cc1ccc(Nc2cc(N3CCNCC3)nc3ccnn23)c(C)c1`, the IC50 (Dipeptidyl peptidase 9) is reported as > 100 µM and the IC50 (Dipeptidyl peptidase 8) is reported as > 100 µM.
In the case of `Cc1ccc(Nc2cc(N3CCC[C@@H](N)C3)nc3ccnn23)c(C)c1`, the IC50 (Dipeptidyl peptidase 9) is reported as > 100 µM and the IC50 (Dipeptidyl peptidase 8) is reported as > 100 µM.
With `N[C@@H]1CCCN(c2cc(NCc3ccc(Cl)cc3Cl)n3nccc3n2)C1` the IC50 (Dipeptidyl peptidase 9) was > 100 µM and the IC50 (Dipeptidyl peptidase 8) was > 100 µM.
With `N[C@@H]1CCCN(c2cc(NCc3ccccc3)n3nccc3n2)C1` the IC50 (Dipeptidyl peptidase 9) was > 100 µM, the Activity (HepG2) was “Toxic” and the IC50 (Dipeptidyl peptidase 8) was > 100 µM.
For `N[C@@H]1CCCN(c2cc(NCc3ccc(O)cc3)n3nccc3n2)C1`, the IC50 (Dipeptidyl peptidase 9) was > 50 µM and the IC50 (Dipeptidyl peptidase 8) was > 50 µM.
For `Cc1ccnc(Nc2cc(N3CCC[C@@H](N)C3)nc3ccnn23)c1`, the IC50 (Dipeptidyl peptidase 9) was > 100 µM and the IC50 (Dipeptidyl peptidase 8) was > 100 µM.

Reference: ChEMBL document CHEMBL4706598 (Eur J Med Chem, 2020)
